Experimental data of several laboratories.
BRAF V600E: Serine/threonine-protein kinase B-raf (BRAF, Homo sapiens, UniProt P15056, V600E)
Blk: Tyrosine-protein kinase Blk (Blk, Mus musculus, UniProt P16277)
PADI2: Protein-arginine deiminase type-2 (PADI2, Homo sapiens, UniProt Q9Y2J8)
SMARCA2: SWI/SNF-related matrix-associated actin-dependent regulator of chromatin subfamily A member 2 (SMARCA2, Homo sapiens, UniProt P51531)
DRD2: D(2) dopamine receptor (DRD2, Homo sapiens, UniProt P14416)
BPTF: Nucleosome-remodeling factor subunit BPTF (BPTF, Homo sapiens, UniProt Q12830)

`Cc1cc(=O)oc2cc(NC(=O)[C@@H](N)CCCNC(=N)N)ccc12` gave a Km of 88 µM (Endoplasmic reticulum aminopeptidase 2 (ERAP2, Homo sapiens, UniProt Q6P179); enzyme activity, substrate).
`Cc1ccc(C(CS(=O)(=O)c2ccccc2)=NN=C2N=C(c3ccc(Br)cc3)CS2)cc1` has an inhibition of 92% (BRAF V600E; enzyme activity, inhibitor, ATP luminescence; 10 µM).
`Cc1ccc(Nc2nccc(N(C)c3ccc4c(C)n(C)nc4c3)n2)cc1S(N)(=O)=O` gave an inhibition of 9% (Blk; enzyme activity, inhibitor; 0.3 µM).
For `N=C(CCl)NCCC[C@H](NC(=O)c1ccc(-c2ccccc2)cc1)c1nn[nH]n1`, the kinact/KI was 37.2 M⁻¹ s⁻¹ (PADI2; enzyme activity, inhibitor).
The inhibition of `CCN1CCCn2c1nc1c2c(=O)n(C)c(=O)n1C` is reported as 5% (Adenosine receptor A3 (ADORA3, Homo sapiens, UniProt P0DMS8); ligand displacement, radioligand; 10 µM, cell membranes).
The inhibition of `Cc1ccc(C(CS(=O)(=O)c2ccccc2)=NN=C2N=C(c3ccc(C)cc3)CS2)cc1` is reported as 22% (BRAF V600E; enzyme activity, inhibitor, ATP luminescence; 10 nM).
The ΔTm of `CCC(/C=C1\CCn2c1nc(=O)c1cc(Cl)ccc12)CC` is reported as -0.49 °C (SMARCA2; thermal stability, DSF; 100 µM).
The remaining activity of `CCCOc1ccc(OC)c(F)c1C(=O)c1ccc(C(=O)N[C@@H]2CNC[C@H]2NC(=O)c2ccc3[nH]ncc3c2)cc1` is reported as 42% (Blk; enzyme activity, inhibitor; 10 µM).
`CC(C)(C)n1nnc([C@H](CCCNC(=N)CF)NC(=O)c2ccccc2C(=O)O)n1` has a kinact/KI of 2020 M⁻¹ s⁻¹ (PADI2; enzyme activity, inhibitor).
With `CC(C)(C)c1nc(-c2cccc(NS(=O)(=O)c3c(F)cccc3F)c2F)c(-c2ccnc(N)n2)s1` the inhibition was 34% (BRAF V600E; enzyme activity, inhibitor, ATP luminescence; 10 nM).
With `CC1(c2ccccc2)COCC(N)=N1` (stereo not shown) the ΔTm was 2.78 °C (Beta-secretase 1 (BACE1, Homo sapiens, UniProt P56817); thermal stability, DSF; 2.1 mM, pH 5.4).
`CCC(/C=C1\CCn2c1nc(=O)c1ccc(Cl)cc12)CC` has a ΔTm of -2.09 °C (SMARCA2; thermal stability, DSF; 100 µM).
With `NS(=O)(=O)c1ccc(CCNCc2ccc(-c3ccccc3F)o2)cc1` the inhibition was 34.6% (DRD2; enzyme activity, inhibitor; 10 µM).
With `NS(=O)(=O)c1ccc(Nc2nc(-c3ccc(F)cc3)c3ccccc3n2)cc1` the remaining binding was 63% (BPTF; binding, competition with immobilised ligand; 1 µM).
`CCC(/C=C1\CCn2c1nc(=O)c1ccc(O)cc12)CC` gave a ΔTm of -0.07 °C (SMARCA2; thermal stability, DSF; 100 µM).
For `C[S+]([O-])c1ccc(-c2nc(-c3ccncc3)c(-c3ccc(F)cc3)[nH]2)cc1` (stereo not shown), the ΔTm was 0.31 °C (SMARCA2; thermal stability, DSF; 10 µM).
`Nc1ncnc2occ(-c3ccc(NC(=O)Nc4cc(C(F)(F)F)ccc4F)cc3)c12` has a remaining signal of 100% (Mitogen-activated protein kinase 4 (MAPK4, Homo sapiens, UniProt P31152); cell-free assay, inhibitor; 20 µM).
`CCC(/C=C1\CCn2c1nc(=O)c1c(Cl)c(Cl)ccc12)CC` gave a ΔTm of 2.86 °C (SMARCA2; thermal stability, DSF; 100 µM).
With `Cc1ccc(C(CS(=O)(=O)c2ccccc2)=NNC(N)=S)cc1` the inhibition was 69% (BRAF V600E; enzyme activity, inhibitor, ATP luminescence; 1 µM).
`COc1cc(CNCCc2c[nH]c3ccccc23)cc(Cl)c1OCC(N)=O` gave an inhibition of 30.3% (DRD2; enzyme activity, inhibitor; 10 µM).
With `NCCCC[C@H](NC(=O)[C@@H]1CCCN1C(=O)[C@@H]1CSSC[C@H](N)C(=O)N[C@@H](Cc2ccc(O)cc2)C(=O)N[C@@H](Cc2ccccc2)C(=O)N[C@@H](CCC(N)=O)C(=O)N[C@@H](CC(N)=O)C(=O)N1)C(=O)NCC(N)=O` the Emax was roughly 100% (Vasopressin V2 receptor (AVPR2, Homo sapiens, UniProt P30518); cAMP, agonist, TR-FRET; CHO-K1).
For `Cc1ccc(C(CS(=O)(=O)c2ccccc2)=NNc2nc(C)c(N=Nc3cccc(C)c3)s2)cc1`, the inhibition was 35% (BRAF V600E; enzyme activity, inhibitor, ATP luminescence; 10 nM).
`Cc1cnc(NC2CCOCC2)nc1-n1cnc(C(=O)NC(CN)c2cc(F)cc(Cl)c2)c1` (stereo not shown) has a remaining activity of 106% (Blk; enzyme activity, inhibitor, radiometric; 1 µM).
For `Cc1ccc(C(CS(=O)(=O)c2ccccc2)=NNc2nc(C)c(N=Nc3ccccc3)s2)cc1`, the inhibition was 42% (BRAF V600E; enzyme activity, inhibitor, ATP luminescence; 0.1 µM).
`CCC(/C=C1\CCCn2c1nc(=O)c1c(Cl)cccc12)CC` has a ΔTm of 0.48 °C (SMARCA2; thermal stability, DSF; 100 µM).
`Cc1ccc(N=Nc2sc(NN=C(CS(=O)(=O)c3ccccc3)c3ccc(C)cc3)nc2C)cc1` has an inhibition of 73% (BRAF V600E; enzyme activity, inhibitor, ATP luminescence; 1 µM).
The kinact/KI of `N=C(CF)NCCC[C@H](NC(=O)c1ccccc1C(=O)O)c1nn[nH]n1` is reported as 42.5 M⁻¹ s⁻¹ (PADI2; enzyme activity, inhibitor).
The inhibition of `CC(=O)N[C@H]1CSSC[C@@H](C(=O)N[C@@H](Cc2c[nH]c3ccccc23)C(N)=O)NC(=O)[C@H](Cc2ccccc2)NC(=O)[C@H](CCCNC(=N)N)NC1=O` is reported as 42% (Melanocortin receptor 3 (MC3R, Homo sapiens, UniProt P41968); ligand displacement, radioligand; 10 µM, 40 min).
For `CC(C)(C)n1nnc([C@H](CCCNC(=N)CF)NC(=O)c2ccc(-c3ccccc3)cc2)n1`, the kinact/KI was 189 M⁻¹ s⁻¹ (PADI2; enzyme activity, inhibitor).
`Cc1ccc(C(=O)Nc2ccc(CN3CCN(C)CC3)c(C(F)(F)F)c2)cc1C#Cc1cnc2cccnn12` has a remaining activity of 97% (Serine/threonine-protein kinase Nek5 (NEK5, Homo sapiens, UniProt Q6P3R8); enzyme activity, inhibitor; 23.5 nM).
`Cc1ncsc1-c1ccc(CNC(=O)[C@@H]2C[C@@H](O)CN2C(=O)[C@@H](NC(=O)C2(F)CC2)C(C)(C)C)c(OCCOCCOCCN2CCN(c3cc(-c4ccccc4O)nnc3N)CC2)c1` has a Dmax of roughly 65% (SMARCA2; protein level, degrader; MV4-11).
With `CCC(/C=C1\CCn2c1nc(=O)c1cc(O)ccc12)CC` the ΔTm was -0.28 °C (SMARCA2; thermal stability, DSF; 100 µM).
The ΔTm of `Oc1ccc(-c2nc(-c3ccncc3)c(-c3ccc(F)cc3)[nH]2)cc1` is reported as 0.18 °C (BPTF; thermal stability, DSF; 10 µM).
For `CC/C=C1\CCn2c1nc(=O)c1c(Cl)cccc12`, the ΔTm was -1.47 °C (SMARCA2; thermal stability, DSF; 100 µM).
`N=C(CF)NCCC[C@H](NC(=O)c1ccccc1)c1nn[nH]n1` gave a kinact/KI of 6.42 M⁻¹ s⁻¹ (PADI2; enzyme activity, inhibitor).
`Cc1cnc(Nc2ccc(OCCN3CCCC3)cc2)nc1Nc1cccc(S(=O)(=O)NC(C)(C)C)c1` gave a ΔTm of -0.09 °C (SMARCA2; thermal stability, DSF; 10 µM).
`CC(C)(C)/C=C1\CCn2c1nc(=O)c1c(Cl)cccc12` has a ΔTm of -0.14 °C (SMARCA2; thermal stability, DSF; 100 µM).
